≈ marks a conversion by molar mass, not a printed value.
Columns and labels:
P388 [1] = experiment: Cytotoxicity against mouse P388 cells after 3 days by MTT assay; assay type: functional, cell-based; conditions: P388, 72 h
Procedure, shortened: (§1)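 Incubated with sample at 37 °C for 3 or 4 days; viable cell number then estimated by MTT colorimetric assay.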

P388 [2] = experiment: Cytotoxicity against adriamycin-resistant mouse P388 cells after 3 days by MTT assay; assay type: functional, cell-based; conditions: P388, 72 h; procedure, shortened: as §1
K562 [3] = experiment: Cytotoxicity against human K562 cells after 3 days by MTT assay; assay type: functional, cell-based; conditions: K562, 72 h; procedure, shortened: as §1
K562 [4] = experiment: Cytotoxicity against adriamycin-resistant human K562 cells after 3 days by MTT assay; assay type: functional, cell-based; conditions: K562, 72 h; procedure, shortened: as §1
B16 = experiment: Cytotoxicity against mouse B16 cells after 3 days by MTT assay; assay type: functional, cell-based; conditions: B16, 72 h; procedure, shortened: as §1
HeLa = experiment: Cytotoxicity against human HeLa cells after 3 days by MTT assay; assay type: functional, cell-based; conditions: 72 h; procedure, shortened: as §1
KB = experiment: Cytotoxicity against human KB cells after 3 days by MTT assay; assay type: functional, cell-based; conditions: 72 h; procedure, shortened: as §1
Protease = Protease (Human immunodeficiency virus 1, UniProt Q9YQ12); experiment: Inhibition of HIV1 protease
Mus musculus = experiment: Toxicity in mouse at 100 mg/kg, ip; assay type: organism-based; design: dose 100 mg/kg, route intraperitoneal; conditions: in vivo

Sequence of Protease (Q9YQ12 whole entry): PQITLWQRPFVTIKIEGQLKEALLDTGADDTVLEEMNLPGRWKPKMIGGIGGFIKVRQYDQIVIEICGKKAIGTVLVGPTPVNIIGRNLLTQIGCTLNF

IC50 (Protease)	Structure (SMILES)	IC50 (P388 [1])	IC50 (P388 [2])	IC50 (K562 [3])	IC50 (K562 [4])	IC50 (B16)	IC50 (HeLa)	IC50 (KB)	Activity (Mus musculus)
22.4 µM	CC(=O)O[C@@H]1[C@@H](O)[C@@H](O)[C@H](Oc2cc3c(=O)oc4c(O)c(O)cc5c(=O)oc(c2O)c3c45)O[C@H]1C	52 mg/L (≈ 106 µM)	19 mg/L (≈ 38.7 µM)	80 mg/L (≈ 163 µM)	56 mg/L (≈ 114 µM)	52 mg/L (≈ 106 µM)	76 mg/L (≈ 155 µM)	61 mg/L (≈ 124 µM)	Non-toxic
10.7 µM	C[C@@H]1O[C@@H](Oc2cc3c(=O)oc4c(O)c(O)cc5c(=O)oc(c2O)c3c45)[C@H](O)[C@H](O)[C@H]1O [ESCHWEILENOL C]	62 mg/L (≈ 138 µM)	53 mg/L (≈ 118 µM)	82 mg/L (≈ 183 µM)	67 mg/L (≈ 149 µM)	88 mg/L (≈ 196 µM)	86.5 mg/L (≈ 193 µM)	98 mg/L (≈ 219 µM)	–
